Most compounds without a hit are left out; they make up all but 2.3% or so of the library.
TRPC4 potent – TRPC4 (mouse) allosteric potentiation | Q9QUQ5 | HEK293 TRPC4beta/mu-opioid, DAMGO EC20, Fluo-4 Ca2+ flux; stronger effect = higher value | B-score at 10 µM | 310,000 compounds, 0.42% hits | AID 2227;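 active = B-score of calcium response area above 5 SD of library B-scores, with initial fluorescence ratio within 5 SD of library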;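 also: B-score of integrated fluorescence ratio over time as area under calcium response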
Target sequence (Q9QUQ5 whole entry, looked up): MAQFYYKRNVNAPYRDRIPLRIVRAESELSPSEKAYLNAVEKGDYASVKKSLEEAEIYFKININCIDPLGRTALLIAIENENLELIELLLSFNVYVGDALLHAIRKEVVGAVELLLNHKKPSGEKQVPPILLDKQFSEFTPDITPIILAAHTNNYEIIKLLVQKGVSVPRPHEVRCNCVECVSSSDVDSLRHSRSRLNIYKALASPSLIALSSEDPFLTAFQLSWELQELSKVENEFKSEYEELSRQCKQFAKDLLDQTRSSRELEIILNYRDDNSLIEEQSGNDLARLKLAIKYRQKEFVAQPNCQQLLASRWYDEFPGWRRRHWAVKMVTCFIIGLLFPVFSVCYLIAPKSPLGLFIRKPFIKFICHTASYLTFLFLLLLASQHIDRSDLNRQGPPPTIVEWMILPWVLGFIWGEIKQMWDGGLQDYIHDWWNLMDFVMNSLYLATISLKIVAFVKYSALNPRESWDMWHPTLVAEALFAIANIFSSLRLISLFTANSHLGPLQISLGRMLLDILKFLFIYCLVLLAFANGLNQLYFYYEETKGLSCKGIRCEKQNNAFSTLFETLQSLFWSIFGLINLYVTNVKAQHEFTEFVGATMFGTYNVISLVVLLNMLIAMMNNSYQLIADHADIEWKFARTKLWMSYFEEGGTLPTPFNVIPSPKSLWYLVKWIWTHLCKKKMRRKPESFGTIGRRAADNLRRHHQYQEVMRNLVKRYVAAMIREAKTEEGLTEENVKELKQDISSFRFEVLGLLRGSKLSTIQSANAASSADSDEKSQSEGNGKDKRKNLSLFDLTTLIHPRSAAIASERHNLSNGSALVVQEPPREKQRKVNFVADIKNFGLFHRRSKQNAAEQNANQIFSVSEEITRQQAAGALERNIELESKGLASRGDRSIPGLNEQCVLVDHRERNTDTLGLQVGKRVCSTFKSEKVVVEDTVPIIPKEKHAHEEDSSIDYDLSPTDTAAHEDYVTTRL
TRPC4 inh – TRPC4 (mouse) channel inhibition; Q9QUQ5; HEK293 TRPC4beta/mu-opioid, DAMGO-evoked Fluo4 calcium flux; stronger effect = lower value; B-score at 10 µM; 300,000 compounds, 0.39% hits; AID 2247;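 active = B-score over 3 SD under the library average, no early fluorescence shift, positive overall ratio signal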
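Test system – stable TRPC4beta/mu-opioid receptor HEK293 cells · Probe or stimulus – DAMGO, a submaximal dose followed by a maximal one · Dosing – one concentration per compound · Signal – Fluo4 calcium fluorescence by kinetic imaging, 5 s 1 Hz baseline · Evaluation – per-well B score of integrated baseline-normalized Fluo4 ratio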
TRPC6 activator – mouse TRPC6 channel activation | HEK293-TRPC6 membrane potential dye fluorescence; stronger effect = higher value | 310,000 compounds, 0.13% hits | AID 2550 | Q61143 | B-score at 10 µM;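 active = B-score of the integrated fluorescence ratio above library mean plus 3 SD, and starting fluorescence ratio within library mean plus 5 SD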;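 also: higher score means more depolarization so channel activation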
TRPC4 act – opens the mouse TRPC4 cation channel. HEK293 TRPC4beta/mu-opioid, Fluo4 calcium fluorescence; stronger effect = higher value. B-score at 10 µM. AID 2237. 310,000 compounds, 0.49% hits. Q9QUQ5;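 active = B-score above 5 SD of library B-scores, and initial fluorescence ratio not above library mean plus 5 SD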;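 also: positive B-score marks a calcium rise read as TRPC4 activation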
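Assay system: HEK293 cells stably co-expressing mouse TRPC4beta and mu-opioid receptor / Timing: Fluo4 dye loading 45 min at room temperature, 110 s recording / Signal: Fluo4 calcium-sensitive dye fluorescence, kinetic, 1 Hz baseline / Read-out: integrated baseline-normalised fluorescence ratio, converted to per-well B score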
TRPC6 inh – mouse TRPC6 channel inhibition; 310,000 compounds, 1.1% hits; AID 2553; Q61143; B-score at 10 µM; HEK293-TRPC6, membrane potential dye, ACh-evoked depolarization; stronger effect = lower value;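 active = B-score under library mean minus 3 SD, initial fluorescence not abnormally high, positive integrated signal ratio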;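 also: B-score derived from integrated fluorescence ratio over the kinetic read; more negative B-score means stronger inhibition of depolarization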
TRPC4 spec 2 – second check of whether TRPC6 inhibitors also affect mouse TRPC4; shares compounds with TRPC6 inh; HEK293 TRPC4/MOR, membrane potential dye fluorescence; channel activated by saturating DAMGO dose; inhibition, % at 10 µM; 920 compounds, 42% hits; AID 2776;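 active = compounds whose fluorescence signal differed from control wells by over 3 SD, either direction, in both duplicate plates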
TRPC4 spec – tests whether TRPC6 inhibitors also affect mouse TRPC4; shares compounds with TRPC6 inh; 920 compounds, 61% hits; activity change, negative = inhibition, % at 10 µM; HEK293 TRPC4/mu-opioid, membrane potential fluorescence;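 active = rise or fall in signal beyond 3 SD of buffer-only wells in both replicate plates, either sign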;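 also: integrated kinetic ratio of fluorescence range over baseline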
HEK293 MPD ctr 2-1 – second counter-screen for TRPC6 inhibitors: parental HEK293 cells; AID 2779; 920 compounds, 31% hits; parental HEK293 membrane potential dye fluorescence; maximal acetylcholine challenge after compound addition; shares compounds with TRPC6 inh; signal change vs control, % at 10 µM;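 active = membrane potential signal moving either way by over 3 SD of the maximum-effect control, in both duplicate plates, meaning non-specific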
HEK293 MPD ctr-1 – counter-screen for TRPC6 inhibitors: effect in parental HEK293 cells; parental HEK293 membrane potential dye fluorescence; membrane potential signal change, % at 10 µM; 920 compounds, 60% hits; shares compounds with TRPC6 inh;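 active = membrane potential signal shifting up or down by more than 3 SD of buffer-only wells, on both duplicate plates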
HEK293 MPD ctr-2 – checks TRPC6 modulator effects in parental HEK293 cells; shares compounds with TRPC6 inh; membrane potential dye fluorescence; membrane potential signal change, % at 10 µM; 2,400 compounds, 51% hits; AID 488924;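 active = membrane potential signal moves up or down beyond 5 SD from buffer-only wells, on both duplicate plates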
HEK293 MPD ctr 2-2 – second check of TRPC6 modulator effects in parental HEK293 cells. shares compounds with TRPC6 inh. membrane potential dye fluorescence; after compound, maximal acetylcholine stimulation. inhibition, % at 10 µM. 2,400 compounds, 14% hits;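 active = membrane potential signal drops by more than 5 SD from the mean control signal, in both duplicate plates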;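 also: plate controls were acetylcholine ECmax control wells for no effect and buffer only wells for full effect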
TRPC4/MOR mod – selectivity of TRPC6 modulators against mouse TRPC4; 2,400 compounds, 69% hits; AID 488927; shares compounds with TRPC6 inh; HEK293 TRPC4/mu-opioid, membrane potential fluorescence; percent change from control (negative = decrease, positive = increase), % at 10 µM;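 active = membrane potential signal moved up or down beyond 5 SD of buffer control wells, in both duplicate plates, actives on both sides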;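 also: plate controls were assay buffer wells for no effect and DAMGO maximal-effect wells for full effect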
TRPC4/MOR inh 2 – second selectivity test of TRPC6 modulators against mouse TRPC4; 2,400 compounds, 55% hits; AID 488928; HEK293 TRPC4/mu-opioid, membrane potential dye fluorescence; stimulated with maximal-effect DAMGO; inhibition, % at 10 µM; shares compounds with TRPC6 inh;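 active = drop in membrane potential signal beyond 5 SD of the control wells in both duplicate plates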;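 also: TRPC4 counter screen for TRPC6 hits run under conditions tuned for TRPC6 not TRPC4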
TRPC6 block conf – mouse TRPC6 inhibitor confirmation | inhibition, % at 10 µM | HEK293-TRPC6, membrane potential dye, ACh-evoked depolarization | 3,300 compounds, 43% hits | shares compounds with TRPC6 inh;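 active = fluorescence ratio falls more than 5 SD below the full-stimulation control mean, in both duplicate runs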;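 also: integrated fluorescence ratio of peak minus minimum over baseline after agonist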
TRPC6 act conf – confirmation of mouse TRPC6 activators | AID 488961 | activation, % at 10 µM | shares compounds with TRPC6 inh | 2,800 compounds, 11% hits | HEK293-TRPC6 membrane potential dye fluorescence, FDSS;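 active = ratio signal rise beyond 5 SD above unstimulated control wells' mean, seen in both duplicate runs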;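 also: plate controls were buffer EC0 wells for no effect and acetylcholine ECmax response for full effect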
Active calls of the source: *; i = inactive; x = no result shown.

SMILES	TRPC4 potent	TRPC4 inh	TRPC6 activator	TRPC4 act	TRPC6 inh	HEK293 MPD ctr-2	HEK293 MPD ctr 2-2	TRPC4/MOR mod	TRPC4/MOR inh 2	TRPC6 block conf	TRPC6 act conf	others
O=C(NNC(=O)c1ccccc1[N+](=O)[O-])c1csc(N2CCOCC2)n1	i	i	i	i	i	x	x	x	x	x	x
Oc1ccc(N=Nc2ccc(Br)cc2)c(O)c1	i	i	i	i	-5.35*	i	i	i	i	i	i
CCC(=O)N1c2ccc(S(=O)(=O)NC3CCCCC3)cc2CC1C (centres undefined)	i	i	i	i	i	x	x	x	x	x	x
Fc1ccc(Cn2nnc3ccccc32)cc1	i	i	i	i	-7.91*	x	x	x	x	i	i	TRPC4 spec 2=i;TRPC4 spec=i;HEK293 MPD ctr 2-1=i;HEK293 MPD ctr-1=-0.6%*
CCOC(=O)c1sc(NC(=O)CSc2n[nH]c(-c3ccncc3)n2)c(C#N)c1C	i	i	i	i	i	x	x	x	x	x	x
CC1CN(C)CCC1OC(=O)c1ccccc1 (centres undefined)	i	i	i	i	i	x	x	x	x	x	x
CCOc1ccc(-c2c[n+]3c(n2-c2ccccc2)CCCCC3)cc1	i	i	i	i	-5*	i	i	i	i	i	i
CCOc1ccc(N2C=Nc3ccc(OCC)cc3C2)cc1	i	i	i	i	-5.65*	-82.0%*	i	-18.5%*	34.0%*	i	i
O=c1cc(-c2ccc(Cl)c(Cl)c2)[nH][nH]1	i	i	i	i	-5.14*	i	i	i	i	i	i
CCOC(=O)C1CCN(C(=O)c2ccccc2NS(=O)(=O)c2ccccc2)CC1	i	i	i	i	i	x	x	x	x	x	x
CCOc1ccc(Cc2c(C)[nH]c3ccc(C(=O)O)cc3c2=S)cc1	i	i	i	i	i	x	x	x	x	x	x
CCN1CCN(c2cc(C)c3cc(NC(=O)c4ccc(Br)o4)ccc3n2)CC1	i	-6*	i	i	-5.45*	i	i	-11.5%*	42.5%*	i	i
CCOC(=O)c1nnn(-c2nc(N3CCCC3)nc(N3CCCC3)n2)c1-c1ccccc1	i	i	i	i	i	x	x	x	x	x	x
CC(Oc1ccccc1)C(=O)Nc1nnc(S(=O)(=O)Nc2ccccc2)s1 (centres undefined)	i	i	i	i	i	x	x	x	x	x	x
CCN(CC)CCNc1cc(C)nc2c1C(=O)C(=O)C=C2N1CCCCC1	i	i	i	i	-7.46*	-273.5%*	i	-46.5%*	39.0%*	i	i
O=C1N=c2ccccc2=C1c1sc(=S)n(NC(=O)c2ccccc2)c1O	i	i	i	i	i	x	x	x	x	x	x
CCOC(=O)c1ccc(NC(=S)N2CCCC(C)C2)cc1 (centres undefined)	i	i	i	i	-5.02*	i	i	i	i	i	i
NC(=O)c1c(NC(=O)c2ccc(S(=O)(=O)N3CCOCC3)cc2)sc2c1CCCCC2	i	i	i	i	i	x	x	x	x	x	x
CCOC(=O)c1cnc2c(CC)cccc2c1NCCCN1CCOCC1	i	i	i	i	i	x	x	x	x	x	x
O=S(=O)(c1ccc(Cl)cc1)N1CCN(C2CCN(Cc3ccccc3)CC2)CC1	i	i	i	i	i	x	x	x	x	x	x
Cc1ccc2nc3c(c(N)c2c1)CCN3C	i	-7*	i	i	-7.07*	x	x	x	x	57.9%*	i	TRPC4 spec 2=51.0%*;TRPC4 spec=-27.0%*;HEK293 MPD ctr 2-1=13.0%*;HEK293 MPD ctr-1=-460.0%*
COC(=O)[C@]1(CC(C)C)N[C@H](c2ccc(-c3ccc(F)cc3)cc2)[C@@H]2C(=O)N(C)C(=O)[C@@H]21	i	i	i	i	i	x	x	x	x	x	x
OC(CCN1CCCCC1)(c1ccccc1)c1ccccc1	i	i	i	i	-7.08*	x	x	x	x	73.7%*	x	TRPC4 spec 2=i;TRPC4 spec=17.3%*;HEK293 MPD ctr 2-1=-7.0%*;HEK293 MPD ctr-1=12.0%*
CCC(Sc1nc(C)cc(C)n1)C(=O)Nc1nccs1 (centres undefined)	i	i	i	i	i	x	x	x	x	x	x
O=c1c2c3c(sc2nc(N2CCNCC2)n1-c1cccc(Cl)c1)CCCCC3	i	i	i	i	-7.18*	x	x	x	x	59.6%*	i	TRPC4 spec 2=60.5%*;TRPC4 spec=i;HEK293 MPD ctr 2-1=i;HEK293 MPD ctr-1=i
COc1ccc(C(=O)Nc2c(-c3ccccc3)nc3ccccn23)c(OC)c1	i	i	20*	i	i	i	i	12.5%*	28.0%*	i	i
CCOc1cc2nc(-c3ccc(OC)c(OC)c3)nc(N3CC(C)OC(C)C3)c2cc1OC (centres undefined)	i	i	i	i	-8.33*	x	x	x	x	i	i	TRPC4 spec 2=i;TRPC4 spec=-20.3%*;HEK293 MPD ctr 2-1=i;HEK293 MPD ctr-1=i
CCN1C(=O)/C(=C/c2ccc(OC)c(OC)c2)N=C1SCC(=O)NCc1ccco1	i	i	i	i	i	x	x	x	x	x	x
O=C(Nc1cccc(Br)c1)c1ccc(Cl)c(S(=O)(=O)N2CCOCC2)c1	i	i	i	i	i	x	x	x	x	x	x
O=C(C1CCN(S(=O)(=O)c2cnc[nH]2)CC1)N(CCc1ccccc1)Cc1ccccc1	i	i	i	i	i	x	x	x	x	x	x
